ChEMBL document CHEMBL4017542, “Identification of a Novel 1,2,3,4-Tetrahydrobenzo[b][1,6]naphthyridine Analogue as a Potent Phosphodiesterase 5 Inhibitor with Improved Aqueous Solubility for the Treatment of Alzheimer's Disease” (J Med Chem, 2017)
In brackets after ≈: the same amount, converted by molar mass. Activity calls are given as the source filed them. The calls are words filed in the database; no cut-off is given here.

How the values were obtained:
[1] = target: cGMP-specific 3',5'-cyclic phosphodiesterase (Homo sapiens, UniProt O76074); experiment: Inhibition of human recombinant PDE5A1 using FAM-labelled cGMP as substrate after 60 mins by fluorescence polarization assay
Outline: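 Fluorescence polarization assay, room temperature, 60 min, with 100 nM FAM-cGMP and 0.1-0.45 ng PDE5 or 22.5-250 ng PDE6. Binding agent then added for 60 min; read at ex 485/em 528 nm. Duplicates at each concentration. Activity normalized to no-compound and no-enzyme controls; IC50 from sigmoidal dose-response fit.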

[2] = target: Cone cGMP-specific 3',5'-cyclic phosphodiesterase subunit alpha' (Homo sapiens, UniProt P51160); experiment: Inhibition of human recombinant PDE6C using FAM-labelled cGMP as substrate after 60 mins by fluorescence polarization assay
Cone cGMP-specific 3',5'-cyclic phosphodiesterase subunit alpha', sequence (P51160 whole entry): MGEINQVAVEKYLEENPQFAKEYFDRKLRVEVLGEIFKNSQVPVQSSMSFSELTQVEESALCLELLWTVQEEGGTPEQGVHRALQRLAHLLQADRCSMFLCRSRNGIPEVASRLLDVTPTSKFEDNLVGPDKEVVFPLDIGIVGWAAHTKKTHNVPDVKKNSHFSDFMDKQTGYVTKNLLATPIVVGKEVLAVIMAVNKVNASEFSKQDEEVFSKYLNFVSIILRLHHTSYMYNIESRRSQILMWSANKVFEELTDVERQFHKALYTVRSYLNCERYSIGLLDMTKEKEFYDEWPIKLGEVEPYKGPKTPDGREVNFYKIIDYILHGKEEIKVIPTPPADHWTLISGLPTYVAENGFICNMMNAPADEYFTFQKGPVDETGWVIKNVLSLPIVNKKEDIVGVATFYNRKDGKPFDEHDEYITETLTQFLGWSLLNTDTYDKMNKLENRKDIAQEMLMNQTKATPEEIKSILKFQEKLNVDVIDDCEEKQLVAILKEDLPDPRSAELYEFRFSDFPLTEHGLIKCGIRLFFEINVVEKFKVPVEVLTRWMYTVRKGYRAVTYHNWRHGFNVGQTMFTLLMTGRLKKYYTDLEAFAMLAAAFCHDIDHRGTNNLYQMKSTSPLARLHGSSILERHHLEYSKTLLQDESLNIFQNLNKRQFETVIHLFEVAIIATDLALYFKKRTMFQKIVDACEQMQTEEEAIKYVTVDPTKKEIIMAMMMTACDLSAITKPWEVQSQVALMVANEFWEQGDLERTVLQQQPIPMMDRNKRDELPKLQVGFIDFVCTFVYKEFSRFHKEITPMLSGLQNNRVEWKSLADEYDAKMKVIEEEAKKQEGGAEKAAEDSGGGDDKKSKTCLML

Homo sapiens = species on record: Homo sapiens; experiment: Selectivity ratio of IC50 for human recombinant PDE6C to IC50 for human recombinant PDE5A1
[3] = Kinetic solubility of compound in phosphate buffer after 18 hrs by turbidimetric method; format: physicochemical; conditions: read-out: Kinetic_solubility
Outline: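 Compound serially diluted in DMSO at 100x final and diluted 100-fold into phosphate buffered saline. After 18 h at 37°C, turbidity read at 540 nm. Turbid if absorbance exceeded blank mean + 3 SD. Result is the highest concentration showing no turbidity.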

Mus musculus [4] = experiment: Elevation of cGMP levels in hippocampal slices of wild type C57Bl6 mouse at 3 to 10 mg/kg, ip administered for 30 mins followed by foot shock measured at 10 to 180 secs after shock by enzyme immunoassay; format: functional, organism-based
Outline: (§1)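 2-3 month old male and female C57Bl6 mice (20-25 g) dosed i.p. at 3 or 10 mg/kg in 2% DMSO & 2% Tween, or vehicle alone. Foot shock given 30 min later. Killed 10 s, 1 min or 3 min after shock. Hippocampi snap frozen. cGMP measured by enzyme immunoassay in duplicate and normalized to BCA protein. n=3 per group.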

Mus musculus [5] = experiment: Elevation of cGMP levels in hippocampal slices of wild type ip dosed C57Bl6 mouse administered for 30 mins followed by foot shock measured at 10 to 60 secs after shock by enzyme immunoassay; format: functional, organism-based; outline: as §1
Mus musculus [6] = experiment: Elevation of cGMP levels in hippocampal slices of wild type C57Bl6 mouse at 3 mg/kg, ip administered for 30 mins followed by foot shock measured at 10 to 60 secs after shock by enzyme immunoassay relative to control; format: functional
Outline: (§2)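 Male and female C57Bl6 mice, 2-3 months old, 20-25 g, given i.p. drug or vehicle (2% DMSO & 2% Tween). Foot shock 30 min after dosing; killed by cervical dislocation and decapitation at 10 s, 1 min or 3 min. Hippocampi snap-frozen. cGMP measured by enzyme immunoassay in duplicate and normalised to BCA protein; n=3 per group; compared with vehicle.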

Mus musculus [7] = experiment: Elevation of cGMP levels in hippocampal slices of wild type C57Bl6 mouse at 10 mg/kg, ip administered for 30 mins followed by foot shock measured at 10 to 60 secs after shock by enzyme immunoassay relative to control; format: functional; outline: as §2
Mus musculus [8] = experiment: Elevation of cGMP levels in hippocampal slices of wild type C57Bl6 mouse at 10 mg/kg, ip administered for 30 mins followed by foot shock measured at 180 secs after shock by enzyme immunoassay relative to control; format: functional; outline: as §2
Hippocampus [9] = experiment: Antialzheimer activity in […] transgenic mouse hippocampal slices assessed as long-term residual potentiation at 50 nM administered via bath perfusion for 10 mins prior to tetanus measured at the last 5 mins of 2 hrs recording (reference value: 137.90 +/- 10.83%); format: functional
Outline: (§3)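 Acute hippocampal slices from 3–4 month old APP/PS1 transgenic mice or WT littermates. Slices received 50 nM compound or vehicle through bath perfusion for 10 min before tetanus. Residual potentiation was taken as the mean over the last 5 min of a 2 h recording. Experiments were blinded, values are SEM, and groups were compared by 2-way ANOVA for repeated measures.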

Hippocampus [10] = experiment: Effect on long-term residual potentiation in wild type C57Bl6 mouse hippocampal slices at 50 nM administered via bath perfusion for 10 mins prior to tetanus measured at the last 5 mins of 2 hrs recording; format: ADME, tissue-based; conditions: 0.05 µM; outline: as §3
Mus musculus [11] = experiment: Antialzheimer activity in 3 to 4 months old APP1/PS1 transgenic mouse model assessed as long-term residual potentiation in hippocampal slices at 3 mg/kg, ip administered daily for 3 weeks measured at age of 6 to 7 months (reference value: 164.11 +/- 10.36%); format: functional
[12] = Plasma concentration in mouse at 25 mg/kg, ip measured at 0.25 hrs post dose by LC/MS analysis; format: ADME, organism-based
Outline: (§4)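 Mice given 25 mg/kg i.p., 3 animals per time point, sampled up to 2 h. Plasma taken from heparinized retro-orbital blood; brain homogenized in methanol. Both extracted with methanol plus internal standard and quantified by LC/MS against a standard curve. Half-life from single-phase exponential decay fit.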

[13] = Drug level in mouse brain at 25 mg/kg, ip measured at 0.25 hrs post dose by LC/MS analysis; format: ADME, organism-based; conditions: read-out: Drug uptake; outline: as §4
Mus musculus [14] = experiment: Plasma half life in mouse at 25 mg/kg, ip measured at 0.25 hrs post dose by LC/MS analysis; format: ADME, organism-based; conditions: in vivo; outline: as §4
Liver [15] = experiment: Half life in mouse liver microsomes at 1 uM measured up to 60 mins by LC-MS/MS analysis; format: ADME, microsome; conditions: 1 h
Outline: (§5)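 Liver microsomes incubated with test compound at 1 µM final, 37°C, after a 3 min preincubation without cofactor, alongside a testosterone control. Protein precipitated; samples analyzed by LC-MS/MS with electrospray. Peak area ratio to internal standard compared with time 0 to give % remaining. Half-life from single-phase exponential decay fit.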

Liver [16] = experiment: Half life in human liver microsomes at 1 uM measured up to 60 mins by LC-MS/MS analysis; format: ADME, microsome; conditions: 1 h; outline: as §5
Mus musculus [17] = experiment: Antialzheimer activity in APP1/PS1 transgenic mouse assessed as rescue contextual memory by measuring freezing at 3 mg/kg, ip administered daily for 3 weeks by contextual fear memory test (reference value: 15%); format: functional
Outline: (§6)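 Mice (APP/PS1 or wild-type) dosed 3 mg/kg i.p. daily for 3 weeks from age 3-4 months. Contextual fear learning scored 24 h after training as freezing (no movement except respiration) over 5 min in the training chamber. Mice tested at 3-4 months or at 6-7 months of age. Experiments blind; mean ± SEM.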

Mus musculus [18] = experiment: Antialzheimer activity in APP1/PS1 transgenic mouse assessed as effect on number of errors at 3 mg/kg, ip administered daily for 3 weeks by 2 day radial arm water maze test (reference value: 3); format: functional
Mus musculus [19] = experiment: Antialzheimer activity in 3 to 4 months old APP1/PS1 transgenic mouse assessed as effect on freezing at 3 mg/kg, ip administered daily for 3 weeks measured at age of 6 to 7 months by contextual fear memory test (reference value: 15%); format: functional; outline: as §6
Mus musculus [20] = experiment: Antialzheimer activity in 3 to 4 months old APP1/PS1 transgenic mouse assessed as effect on number of errors at 3 mg/kg, ip administered daily for 3 weeks measured at age of 6 to 7 months by 2 day radial arm water maze test (reference value: 2.5); format: functional
Mus musculus [21] = experiment: Toxicity in wild type C57Bl6 mouse assessed as effect on freezing at 3 mg/kg, ip administered daily for 3 weeks by contextual fear memory test; format: organism-based; conditions: in vivo, 504 h; outline: as §6
Mus musculus [22] = experiment: Toxicity in wild type C57Bl6 mouse assessed as effect on number of errors at 3 mg/kg, ip administered daily for 3 weeks by 2 day radial arm water maze test; format: organism-based; conditions: in vivo
Outline: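 Wild-type mice given 3 mg/kg i.p. daily for 3 weeks from age 3-4 months. Tested in 2-day radial arm water maze, with a hidden platform in one of 6 arms. Errors counted, averaged per mouse over blocks of 3 trials. Blind scoring; SEM.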

CC(=O)N1CCc2nc3ccc(C#N)cc3c(NCc3ccc(OC(F)(F)F)c(Cl)c3)c2C1
IC50 [1]: 337 nM

COc1c(F)cc(CNc2c3c(nc4ccc(C#N)cc24)CCN(C(C)=O)C3)cc1Cl
IC50 [1]: 0.32 nM

CCN1Cc2nc3ccc(C#N)cc3c(NCc3ccc(OC)c(Cl)c3)c2C1=O
IC50 [2]: 6.6 nM
Ratio IC50 (Homo sapiens): 100
solubility kinetic at 18 h [3]: 3.1 µM (≈ 1.26 µg/mL)

CCN1CCc2nc3ccc(C#N)cc3c(NCc3ccc(OC)c(Cl)c3)c2C1
IC50 [1]: 0.19 nM

COc1ccc2nc3c(c(NCc4ccc(OC)c(Cl)c4)c2c1)CN(C(C)=O)CC3
IC50 [1]: 45.2 nM

CC(=O)N1CCc2nc3ccc(C#N)cc3c(NCc3ccnc(Cl)c3)c2C1
IC50 [1]: 57 nM

COc1ccc(CNc2c3c(nc4ccc(C#N)cc24)CCN(C(C)=O)C3)cc1Cl
Activity (Mus musculus [4]): Active
Activity (Mus musculus [5]): Dose-dependent effect
fold change (FC) (Mus musculus [6]): 1.5
fold change (FC) (Mus musculus [7]): 1.7
fold change (FC) (Mus musculus [8]): 1.3
Activity (Hippocampus [9]): 201.76%
Activity (Hippocampus [10]): Non-Toxic
Activity (Mus musculus [11]): 226.22%
solubility kinetic at 18 h [3]: > 500 µM
concentration at 0.25 h [12]: 1570 ng/mL
concentration at 0.25 h [13]: 492 ng/g
t1/2 (Mus musculus [14]): 64.2 min
t1/2 (Liver [15]): 3.2 min
t1/2 (Liver [16]): 6 min
Activity (Mus musculus [17]): 30%
Activity (Mus musculus [18]): 1
Activity (Mus musculus [19]): 40%
Activity (Mus musculus [20]): 1
Activity (Mus musculus [21]): 30%
Activity (Mus musculus [22]): Non-Toxic

COc1ccc(CNc2c3c(nc4ccc(Br)cc24)CCN(C(C)=O)C3)cc1Cl
IC50 [1]: 3.1 nM

COc1ccc(CNc2c3c(nc4ccc(C#N)cc24)CCN(C)C3)cc1Cl
IC50 [1]: 0.59 nM

COc1ccc(CNc2c(CO)cnc3c(C4CC4)cc(C#N)cc23)cc1Cl
solubility kinetic at 18 h [3]: < 3.9 µM

CC(=O)N1CCc2nc3ccc(C#N)cc3c(NCc3ccc(F)c(Cl)c3)c2C1
IC50 [1]: 1.5 nM
